This excerpt belongs to a sample that is enriched for hits.
NALP1 yeast inh: blocks the NALP1 inflammasome reconstituted in yeast. S. cerevisiae NALP1/ASC/caspase-1 growth, X-gal OD620, 72 h. inhibition, % at 10 µM. 280,000 compounds, 0.61% hits. AID 2071; in the data active = inhibition mostly above about 24%, no sharp cut-off; inactive = mostly below about 32%
NLRP3 yeast inh: blocks the NALP3 inflammasome reconstituted in yeast. 330,000 compounds, 0.39% hits. inhibition, % at 10 µM. Yeast reconstituted NLRP3/ASC/caspase-1, beta-gal luminescence, 24 h;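 active = inhibition of 50% or more; inactive = inhibition below 50%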
L major viab: Leishmania major promastigote growth inhibition; 200,000 compounds, 9% hits; Leishmania major promastigotes, resazurin fluorescence viability; inhibition, % at 10 µM; in the data active = inhibition above about 50%;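 note: promastigotes grown with compound for 44 hours at 28 °C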
Calb FLC: C. albicans growth modulation with fluconazole; C. albicans CaCi-2 + fluconazole, Alamar Blue growth, 48 h; growth inhibition, % (concentration not given with the values); 300,000 compounds, 0.57% hits;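 active = growth inhibition above about 58% in most replicates, limit read from the data, passing the limit was not always enough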;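 note: all wells also contain fluconazole at 8 µg/ml as a sub-toxic cotreatment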
PolyA inh: yeast polyadenylation inhibition. S. cerevisiae SKY197-pL101 polyadenylation reporter, beta-gal luminescence; efflux-impaired pdr1/pdr3 knockout yeast; score 100 = 6 SD above DMSO. activity score, % at 12 µM. 300,000 compounds, 0.02% hits. AID 1875;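 active = lowest replicate activity score at least 50, where 100 means six control SD above control mean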;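 note: yeast exposed to compound for 9 h at 30 °C; higher score means more reporter readthrough which indicates perturbed polyadenylation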
T cruzi repl: blocks replication of Trypanosoma cruzi; T. cruzi beta-gal in NIH3T3, luminescence, 90 h; AID 1885; 300,000 compounds, 1.4% hits; inhibition, % (no concentration beside the values);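 active = mean inhibition across valid replicates above about 55%, limit read from the data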;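 note: signal also drops with host cell toxicity which is not excluded here; higher percent means less beta-gal luminescence so fewer parasites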
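System: mouse NIH/3T3 fibroblasts infected with β-gal-expressing T. cruzi Tulahuen C4 / Input: NIH/3T3 cells, 5,000 per well / Buffer or medium: Low-serum DMEM with 2% FBS / Probe or stimulus: 5000 reporter trypomastigotes per well / Schedule: ≥90 h infection period, 3 h prior cell attachment / Measured by: GalScreen luminescence, 60 min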
A number is an active result; . = inactive; ? = inconclusive; / = no result given.

SMILES	NALP1 yeast inh	NLRP3 yeast inh	L major viab	Calb FLC	PolyA inh	T cruzi repl
CSc1ccc(S(=O)(=O)NCCCOC(C)C)cc1	.	.	.	.	.	.
Cc1ccc(S(=O)(=O)CCC(=O)N2CCN(c3ccccc3F)CC2)cc1	.	.	/	.	.	.
CCOc1ccc(CCNc2ccc3nnc(-c4ccccc4)n3n2)cc1OCC	.	.	77	.	.	.
O=C1COc2ccc(C(=O)/C=C/c3ccccc3)cc2N1	.	.	84	.	.	?
CCOC(=O)C1CCN(S(=O)(=O)c2ccc3[nH]c(=O)oc3c2)CC1	40	.	.	.	.	.
CCCCCC#CCC#CCC#CCC#CCCCC(=O)O	.	.	83.8	.	.	.
CCOC(=O)CNC(=O)CSc1nc(C)cc(C)c1C#N	37.1	.	.	.	.	.
Cc1c(NC(=O)C(C)OC(=O)c2sc3ccccc3c2Cl)c(=O)n(-c2ccccc2)n1C (configuration not stated)	.	.	.	.	.	.
O=C(NC(=S)N1CCN(c2ccc(Cl)cc2[N+](=O)[O-])CC1)c1ccco1	.	.	.	.	.	.
O=Cc1ccc(O)c2ncccc12	82	.	/	94	.	57
Cc1cc(C)c2c(=O)n(CC(=O)Nc3ccc(Cl)cc3)sc2n1	/	.	/	.	.	60.3
COc1ccc(C(=O)CC(=O)C(=O)Nc2ccccc2Cl)cc1	.	/	/	.	.	.
O=C(CSc1ccc(-c2cccs2)nn1)Nc1ccccc1	.	.	.	.	.	.
O=S(=O)(c1ccc(NC(=S)NCCC(c2ccccc2)c2ccccc2)cc1)N1CCOCC1	.	.	60	.	.	61
COc1ccc(/C=C/C(=O)NC2CCCCCC2)cc1S(=O)(=O)N1CCOCC1	.	.	97.9	.	.	.
N#Cc1c(-c2ccccc2F)cc(C2CC2)nc1SCC(=O)c1cccs1	.	.	.	.	.	.
O=C(CN1CCN(Cc2cccc3ccccc23)CC1)NCCc1ccccc1	27	.	/	.	.	?
CCc1ccc(NC(=O)C2CCC(CNC(=O)[C@@H]3Cc4ccccc4CN3)CC2)cc1 (some centres not stated)	34	.	/	/	.	.
Fc1ccc(C(c2nnnn2CCc2ccccc2)N2CCCc3ccccc32)cc1 (configuration not stated)	.	.	76	.	.	.
CC1CN(CCOCCSc2ccc(Cl)cc2)CC(C)O1 (configuration not stated)	.	.	/	.	.	62
CC(C)Oc1cc(NC(=O)CS(=O)(=O)CC(=O)N(C)C)c(Cl)cc1Cl	.	.	.	.	.	.
CCN1CCN(CCCOc2ccccc2-c2ccccc2)CC1	.	.	65	.	.	/
COc1cc(Cl)ccc1OCc1cc(C(=O)N(C)CC2CCCCO2)no1 (configuration not stated)	.	.	/	.	.	.
COc1ccc(S(=O)(=O)N2CCN(CCc3ccccc3)CC2)cc1	.	.	/	.	.	.
Cc1cc(=O)[nH]c(-c2ccc(C(F)(F)F)cc2)n1	.	.	/	.	.	.
SMILES	NALP1 yeast inh	NLRP3 yeast inh	L major viab	Calb FLC	PolyA inh	T cruzi repl
COc1cccc(CNC(=O)c2ccc(S(=O)(=O)N3CCCC3)cc2)c1	.	.	.	.	.	.
CNC(=O)COc1ccc(C=O)cc1OC	.	.	60	.	.	.
COc1ccc(C(CC(=O)Nc2cc(OC)cc(OC)c2)n2cccc2)cc1 (configuration not stated)	.	.	96	.	.	56
CC1CC(C)CN(c2cc3c(cc2[N+](=O)[O-])C(=O)N(c2ccccc2)C3=O)C1 (configuration not stated)	.	.	85	.	.	.
C/C(=N\NC(=O)c1nnn(-c2nonc2N)c1CN(C)c1ccccc1)c1ccccc1O	.	.	/	.	.	64
c1ccc(Nc2nc(N3CCCCC3)nc(N3CCNCC3)n2)cc1	.	.	100	.	.	.
CCCOc1ccc(C(=O)NNC(=S)NC(=O)CC)cc1	.	.	95	85	.	.
Cc1cc(F)ccc1NCc1cc2c(cc1[N+](=O)[O-])OCO2	.	.	.	.	.	.
CCN1CCN(S(=O)(=O)Cc2ccccc2Cl)CC1	.	.	/	.	.	.
O=C(NCCN1CCOCC1)/C(=C\c1ccccc1Cl)NC(=O)c1ccccc1	.	.	/	.	.	.
CC(C)(C)NCCCCOc1ccccc1F	.	.	100	.	.	.
N#Cc1c(N2CCCC(O)C2)nc(N)c2c(N)nc3c(c12)CC(=O)N3C12CC3CC(CC(C3)C1)C2 (configuration not stated)	.	.	99.1	.	.	.
O=C(c1cccc(S(=O)(=O)Nc2ccccc2Cl)c1)N1CCC1	/	.	/	.	.	.
Cc1nc(NC(=O)/C=C/c2ccco2)sc1C	.	.	.	.	.	.
COCC(C)n1c(SCC(=O)c2cc(C)n(C)c2C)nc2ccccc2c1=O (configuration not stated)	.	.	84	.	.	.
COc1ccc(CCn2c(=N)c(C(=O)NCc3ccco3)cc3c(=O)n4ccccc4nc32)cc1	.	.	.	.	.	.
C=C(C)CSc1nc2nc(C)c(Br)cc2[nH]1	.	.	.	.	.	.
CCOCCCn1c(=N)c(C(=O)NCCN2CCOCC2)cc2c(=O)n3cccc(C)c3nc21	/	.	61.0	/	/	/
Cc1snc(SCc2ccc(F)cc2)c1C#N	.	.	/	.	.	.
CC(/C=C/c1ccc2c(c1)OCO2)=N/NC(=O)c1ccncc1	/	.	/	.	.	.
Cc1cc(-c2nsc(=O)o2)c(S(C)(=O)=O)s1	.	.	.	.	.	.
COC(=O)[C@@]1(Cc2ccc(OC)cc2)[C@@H]2C(=CC(=O)[C@H]2CC(=O)C(=O)N2CCCC2)CN1C(=O)c1ccccc1	.	.	100	/	/	/
COc1ccccc1N1C(=O)N(CC(=O)C(C)(C)C)c2ccccc2S1(=O)=O	.	.	/	.	.	.
CCOc1ccc(NC2OCC(O)C(O)C2O)c([N+](=O)[O-])c1 (configuration not stated)	.	.	.	.	.	.
Cn1c(-c2ccc(Cl)cc2)cnc1N	.	.	.	.	/	.
Cc1cccnc1NC(=O)c1ccc(OCc2c(C)noc2C)cc1	.	.	/	.	.	.
COc1ccc2c(c1OC)C(=O)N1N=C(c3ccc(O)cc3)CC21 (configuration not stated)	.	.	.	94	.	.
COc1ccc(C(CC(=O)NC(C)(C)C)n2cccc2)cc1 (configuration not stated)	.	.	.	.	.	.

Assay outcomes: PubChem, several laboratories
